Article PMC6218153 (Journal of Alzheimer's Disease Reports, 2018)
Where no end group is shown, it is not given here.

Legend:
[1] = Metabolic stability in mouse plasma; type: in vitro ADME
Procedure, shortened: (§1)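 Test compound (100 μM stock in methanol) added to 1 μM final in plasma or brain homogenate (1:3 brain:PBS, w/v) and incubated at room temperature. Sampled at 15 and 30 min and 1, 2 and 4 h; time-zero samples pre-quenched with methanol. Proteins were methanol-precipitated; supernatant evaporated, reconstituted in 0.1% formic acid and analysed by LC/MS/MS. Duplicates per time point; results expressed as % of time 0.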

[2] = Radiolabel distribution study of 3H-P8 after IV or IN delivery; type: in vivo; settings: rat
Procedure, shortened: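 Adult male SD rats (n = 6/route) were anaesthetised with ketamine/xylazine/acepromazine. They received 0.5 mg test compound plus 60 μCi tritiated label in 60 μL over 18 min, either by IV infusion or by IN drops to alternating nares every 2 min while supine. Blood was drawn 10 and 20 min after dosing ended. At 30 min: cardiac puncture, saline perfusion, then tissue scintillation counting. Concentrations were derived from DPM, tissue weight and specific activity; values beyond 2 SD were excluded as outliers.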

[3] = Metabolic stability in human brain homogenate; type: in vitro ADME
Procedure, shortened: as §1

[4] = Metabolic stability in mouse brain homogenate; type: in vitro ADME
Procedure, shortened: as §1

[5] = Metabolic stability in human plasma; type: in vitro ADME
Procedure, shortened: as §1

## DEEEDEEL [P8, DEEEDEEL]
[1]
  half-life: > 4 h
  remaining at 2 h, 1 μM: 100%
[2]
  improvement of brain targeting, IN compared to IV delivery: approximately 4 fold
[3]; human brain homogenate, 1μM P8, room temperature
  half-life: 2 h
[3]; human, brain homogenate
  remaining at 2 h, 1 μM: 51.4%
[4]
  remaining at 2 h, 1 μM: 49.2%
[5]
  half-life: > 2 h
  remaining at 2 h, 1 μM: 63.1%
